Here are results for 94 compounds from ChEMBL document CHEMBL4513216, “Probing the Open Global Health Chemical Diversity Library for Multistage-Active Starting Points for Next-Generation Antimalarials” (ACS Infect Dis, 2020).

The series can be described thus: Toxicity liver stage against HepG2, at 10uM. In kind it is cell-based. Set-up: test concentration 10 uM, cell line HepG2-A16-CD81EGFP. As to conditions: human, HepG2-A16-CD81EGFP cells; read-out: INHIBITION
In a few lines: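 Uninfected HepG2-A16-CD81EGFP cells, 3 × 10^3 per well, 1536-well, plated on prespotted compound at 10 μM final, parasite-free screening media added to match infected plates; puromycin 10 μM positive, DMSO 0.5% negative; run in parallel with 48 h PbLuc assay at 37 °C, 5% CO2; viability by CellTiter-Glo luminescence, normalized to controls.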
Regarding `Cc1noc(C)c1-c1cccc(C2CCN(CC(=O)N(C)C)CC2)n1`, the cytotoxicity at 10 µM is 6.33%.

Regarding `O=C1N[C@@H]2CCN(C(=O)C3CCCC3)[C@@H]2C(=O)N1c1ccc(F)cc1`, the cytotoxicity at 10 µM is -1.1%.

As to `CCc1ccsc1C(=O)NC(C#N)CC(C)C` (centres undefined), the cytotoxicity at 10 µM was -15%.

With `O=C1C(Sc2nc(=O)ccn2C2CC2)CCN1c1ccccc1` (centres undefined), the cytotoxicity at 10 µM was determined as 1.27%.

For the compound `O=C(c1ccoc1)N1CCC(NCc2ccccc2Cl)CC1`, the cytotoxicity at 10 µM came out at 3.95%.

For `CCCN1CCC(Cc2nn3c(C(C)C)nnc3s2)CC1`, the cytotoxicity at 10 µM was -6.17%.

Take `CN(C)CCOCC1CN(C(=O)c2ccnnc2)Cc2ccnn2C1` (centres undefined): the cytotoxicity at 10 µM came to 7.89%.

On to `Cc1cnn(CC2CCCN2C(=O)CCc2c(C)nn(C)c2C)c1` (centres undefined), for which the cytotoxicity at 10 µM amounted to 0.407%.

As for `Cc1nn(C)cc1-c1ccnc(N2CCN(c3cnccn3)CC2)n1`, the cytotoxicity at 10 µM is 7.26%.

With `CCc1ccc(CNC(=O)CCNc2ncccn2)s1`, the cytotoxicity at 10 µM was 3.73%.

For `Cc1cccc(S(=O)(=O)N2CCC3(CC2)CC(N(C)C)CO3)c1` (centres undefined), the cytotoxicity at 10 µM was -126%.

As to `CSc1cccc(CNC(=O)[C@H]2CNC[C@@H](C(=O)N3CCOCC3)C2)c1`, the cytotoxicity at 10 µM is -6.91%.

On to `COCCN1CCc2c(cnc(-c3ccoc3)c2C(=O)O)C1`, for which the cytotoxicity at 10 µM was 0.908%.

Consider `CC(C)(C)C(=O)N1CCC(c2nc(O)cc(-c3ccccn3)n2)CC1`, for which the cytotoxicity at 10 µM is -1.13%.

Turning to `Cn1cc(C(=O)NCc2cn3c(n2)CN(CC2CCOCC2)CC3)cn1`, the cytotoxicity at 10 µM is -12.9%.

As to `Cc1cc(C(=O)N2CCCC(c3cc(C(F)(F)F)[nH]n3)C2)[nH]n1` (centres undefined), the cytotoxicity at 10 µM is -6.79%.

Take `Cc1cc(C)c(CNC(=O)NCC2CCCN2C)c(=O)[nH]1` (centres undefined): the cytotoxicity at 10 µM was -2.14%.

Take `Cc1noc(C)c1CNC(=O)Nc1ccc(N2CCOC(C)C2)cc1` (centres undefined): the cytotoxicity at 10 µM was -2.35%.

As to `COCCN(Cc1ccoc1)C(=O)c1c(F)cccc1F`, the cytotoxicity at 10 µM came out at 10.6%.

With `Cc1nc(C(=O)N2CCOC(Cc3ccccc3)C2)co1` (centres undefined), the cytotoxicity at 10 µM was -3.24%.

Consider `CCC(O)CN1CCN(C(=O)c2cnn(-c3ccccc3F)c2)CC1` (centres undefined), for which the cytotoxicity at 10 µM is -3.69%.

As for `CCC(C)[C@H](NC(=O)c1cc(F)ccc1-n1cnnn1)C(=O)OC` (some centres undefined), the cytotoxicity at 10 µM was 2.53%.

Regarding `CN(Cc1ccccc1)CC1(O)CCCN(CCC2CCCCC2)C1=O` (centres undefined), the cytotoxicity at 10 µM was -2.3%.

Turning to `NC(c1ccc(F)cc1)c1cccs1` (centres undefined), the cytotoxicity at 10 µM stood at 15.6%.

Turning to `CN(C)C(=O)COC[C@]12COC[C@H]1CN(Cc1ccco1)C2`, the cytotoxicity at 10 µM was -0.522%.

With `Cc1cnc(N2C[C@@H]3[C@@H](C2)OCC(=O)N3C)nc1`, the cytotoxicity at 10 µM was -3.4%.

In the case of `CC(=O)NCc1ccc(C(=O)N2CCCc3c(F)ccc(C)c32)cc1`, the cytotoxicity at 10 µM is -3.26%.

For the compound `O=C(NCCNC(=O)c1scnc1Cl)c1cccs1`, the cytotoxicity at 10 µM was -9.44%.

`Cn1cnc(S(=O)(=O)N2C[C@H](OCC3CC3)[C@H]3OCCC[C@H]32)c1`: the cytotoxicity at 10 µM was -149%.

Consider `CN(C)C[C@H]1OC[C@@H]2CN(C(=O)NCc3cccc(F)c3)CC[C@@H]21`, for which the cytotoxicity at 10 µM was -2.12%.

Consider `N#Cc1ccnc(N2CCC(NCCN3CCOCC3)CC2)c1`, for which the cytotoxicity at 10 µM was -43.4%.

Take `Cc1oc(NC(=O)C(C)N2CCN(C(=O)C3CC3)CC2)c(C#N)c1C` (centres undefined): the cytotoxicity at 10 µM was -18.6%.

Take `Cc1nnc(N2C[C@@H]3CCCO[C@@H]3[C@H](N3CCCC3=O)C2)s1`: the cytotoxicity at 10 µM amounted to 17.4%.

Regarding `Cn1cc(C2CCCN2C(=O)CCCOc2ccc(F)cc2F)cn1` (centres undefined), the cytotoxicity at 10 µM is -7.54%.

Take `Cc1cc(C)c(CNC(=O)NCC2CCCO2)c(=O)[nH]1` (centres undefined): the cytotoxicity at 10 µM is -3.76%.

Regarding `Cn1c(C2CC2)nc2cc(NC(=O)C3CCOC3)ccc21` (centres undefined), the cytotoxicity at 10 µM stood at 3.09%.

For the compound `CC1(C)CN(C(=O)Nc2cc(C(F)(F)F)c[nH]c2=O)CCO1`, the cytotoxicity at 10 µM is 5.12%.

`Cc1c(-c2c(-c3ccccc3)ncn2[C@@H](C(=O)O)[C@H](C)O)cnn1C`: the cytotoxicity at 10 µM is -7.67%.

Consider `Cc1cc(N(Cc2cccnc2)C2CC2)n2nc(C(F)(F)F)nc2n1`, for which the cytotoxicity at 10 µM is -1.95%.

Turning to `CCc1ncnc2c1CCN(CCOC)CC2`, the cytotoxicity at 10 µM worked out at 5.19%.

For `OCCN1CCN(Cc2cnc3c(-c4ccccc4)cnn3c2)CC1`, the cytotoxicity at 10 µM was -2.72%.

With `CCS(=O)(=O)N1CC[C@@H]2[C@H](COCC3CC3)CN(C)C(=O)[C@@H]2CC1`, the cytotoxicity at 10 µM is -4.79%.

As for `COC(=O)COn1c(SC)nc2ccccc2c1=O`, the cytotoxicity at 10 µM was -6.53%.

In the case of `CCCn1cc(C(=O)NCCc2ccc3c(c2)OCO3)c(C)n1`, the cytotoxicity at 10 µM turned out to be 96.3%.

Regarding `Cc1ccc(OCc2cccc(C(=O)N(C)C(C)CC#N)c2)cn1` (centres undefined), the cytotoxicity at 10 µM is 6.36%.

As to `Cc1ncccc1CNCC1CCN(CC(O)c2ccccc2)CC1` (centres undefined), the cytotoxicity at 10 µM is -6.76%.

On to `CCCN1C[C@@H]2CC[C@H]1CN(Cc1cccc(-n3cccn3)c1)C2`, for which the cytotoxicity at 10 µM was -1.69%.

`NC(=O)CN(CC(=O)NCc1cc(F)cc(F)c1)C1CCCC1`: the cytotoxicity at 10 µM is -8.58%.

For the compound `CCn1nc2c(cc1=O)CN(CCOc1cccc(C#N)c1)CC2`, the cytotoxicity at 10 µM is 4.67%.

On to `CC(C(=O)Nc1cc(F)ccc1F)N1CCN(Cc2ncc[nH]2)CC1` (centres undefined), for which the cytotoxicity at 10 µM was -15.8%.

As for `CCc1cccc(NC(=O)NC2CCc3nc(C)nn3C2)c1` (centres undefined), the cytotoxicity at 10 µM is -12.5%.

Turning to `Cc1cc(C(=O)N2C[C@@H](CN3CCCCC3)[C@@H](CO)C2)ccc1O`, the cytotoxicity at 10 µM was 0.251%.

For `CN(CC1CC1)C(=O)CN(Cc1cccc(O)c1)C1CCC(O)CC1` (centres undefined), the cytotoxicity at 10 µM was -1.21%.

As to `Cc1cc(C(=O)NCc2ccnc(N3CCOCC3)c2)c(C)s1`, the cytotoxicity at 10 µM was -0.426%.

Consider `O=S1(=O)CCC(S(=O)(=O)c2cccc(S(=O)(=O)N3CCCC3)c2)C1` (centres undefined), for which the cytotoxicity at 10 µM came to 3.45%.

As to `CN(C)[C@@H]1CN(Cc2ccco2)C[C@@H]2CCCO[C@@H]21`, the cytotoxicity at 10 µM was determined as 2.75%.

As for `CCOc1cc(C)nc(N2CCN(C(=O)c3ccncc3)CC2)n1`, the cytotoxicity at 10 µM was determined as 3.12%.

On to `O=C(c1cnc(O)cn1)N(Cc1ccsc1)CC1CCCO1` (centres undefined), for which the cytotoxicity at 10 µM came to 3.7%.

Regarding `Cc1nc(CN2CCN(S(=O)(=O)N3CCOCC3)CC2)oc1C`, the cytotoxicity at 10 µM came out at 0.373%.

For the compound `Cc1cccc(CN2C[C@@H]3CN(C(=O)c4ccsc4)C[C@@H]3C2=O)n1`, the cytotoxicity at 10 µM was 5.86%.

For `Cc1nc2n(n1)CC(Nc1ncnc3c1CCC3)CC2` (centres undefined), the cytotoxicity at 10 µM was -44.1%.

As for `CC(C)C1CN(c2cccc(C#N)n2)CCCN1CC1CC1` (centres undefined), the cytotoxicity at 10 µM is -6.55%.

Take `Cc1nocc1C(=O)N1CCOC2(COCCN(CC3CC3)C2)C1` (centres undefined): the cytotoxicity at 10 µM is 3.42%.

As to `Cc1cncc(C2CCCN(Cc3ccncc3)C2)n1` (centres undefined), the cytotoxicity at 10 µM is -9.8%.

As to `CCCc1nc(CN(CC)C(=O)c2ccc3[nH]cnc3c2)no1`, the cytotoxicity at 10 µM turned out to be 3.98%.

As for `O=C(Nc1cccc(C(=O)OCC2CCCN2)c1)c1ccoc1` (centres undefined), the cytotoxicity at 10 µM is -3.06%.

As to `COC(=O)c1ccc(N2CCN(C(=O)c3cc(C)on3)C(C)C2)cc1` (centres undefined), the cytotoxicity at 10 µM was -7.85%.

Turning to `c1cncc(O[C@H]2CC[C@H]3[C@H]2OCCN3C2CCC2)c1`, the cytotoxicity at 10 µM is -6.69%.

As for `CCN1C(=O)CCC12CCC(NC(=O)NCc1cccnc1)CC2` (centres undefined), the cytotoxicity at 10 µM is -104%.

For the compound `O=C(c1cc(-n2cnnn2)ccc1Cl)N1CCCCCC1`, the cytotoxicity at 10 µM was 5.56%.

`CCNc1ncc(C(=O)N[C@@H](C)[C@H](O)c2ccccc2)cn1`: the cytotoxicity at 10 µM was -4.71%.

Take `CC(C)N(C(=O)Cn1cc(Cl)cn1)c1ccccc1`: the cytotoxicity at 10 µM was -1.18%.

On to `COC(=O)c1ccc(Cl)c(NS(=O)(=O)c2cn(C)cn2)c1`, for which the cytotoxicity at 10 µM is 11.9%.

Turning to `CC(C)(C)n1cc(C2=CCN(CCc3ccccc3)CC2)cn1`, the cytotoxicity at 10 µM amounted to 14.3%.

On to `CCc1cnc(N2C[C@@H]3C[C@H](C(=O)NC4CCC4)[C@H](C2)O3)nc1`, for which the cytotoxicity at 10 µM was found to be 5.74%.

Take `C1CC(CN2CC[C@@H]3O[C@@H](c4nnc(C5CC5)o4)C[C@H]3C2)CCO1`: the cytotoxicity at 10 µM was found to be 5.35%.

For the compound `CC(C)Cc1ncc2c(n1)CN(c1cc(N3CCCC3)nc(N)n1)C2`, the cytotoxicity at 10 µM is 0.489%.

Consider `Cn1nc2c(cc1=O)CN(Cc1nnc(-c3ccco3)o1)CC2`, for which the cytotoxicity at 10 µM was -4.64%.

For the compound `COCc1cccc(CNCc2c(C(C)C)nn(C)c2N(C)C)c1`, the cytotoxicity at 10 µM is -7.16%.

As to `Fc1cnc(N2CCO[C@H]3CN(CC4CCC4)C[C@H]32)nc1`, the cytotoxicity at 10 µM is -8.71%.

Consider `Cn1c2c(c(=O)c3ccccc31)CCC(C)(C)O2`, for which the cytotoxicity at 10 µM was 2.76%.

On to `CC(C)(CN1C[C@H](Nc2ncccn2)[C@@H](C2CC2)C1)N1CCOCC1`, for which the cytotoxicity at 10 µM came out at 5.41%.

On to `Cc1cc(C)cc(CN2CCN(Cc3ccc4nonc4c3)CC2=O)c1`, for which the cytotoxicity at 10 µM came out at 0.403%.

`Cn1cc(CNCCn2cccn2)c(-c2cccnc2)n1`: the cytotoxicity at 10 µM was -2.34%.

With `Fc1cnc(N2CCOCC3(CCCN(c4nncs4)C3)C2)nc1` (centres undefined), the cytotoxicity at 10 µM amounted to 2.01%.

For `CCNc1ncc(C2CC(=O)Nc3c2cnn3Cc2ccncc2)cn1` (centres undefined), the cytotoxicity at 10 µM was -6.87%.

`CN(CC(=O)NCCc1ccccn1)C(=O)c1cccs1`: the cytotoxicity at 10 µM was found to be 2.26%.

Consider `Cc1ccc2c(c1)CN(C(=O)c1cnc(C)cn1)C(CN(C)C)CO2` (centres undefined), for which the cytotoxicity at 10 µM is -22.3%.

As for `Cn1nnn(-c2ccc(NS(=O)(=O)c3ccc(Br)cc3)cc2)c1=O`, the cytotoxicity at 10 µM is -2.77%.

For `CCc1ccc(CN2CCC3(CC2)C(=O)N(C)CCN3CC2CC2)cc1`, the cytotoxicity at 10 µM was 5.68%.

Consider `CC[C@@]1(O)CCN(C(=O)c2ccc(-n3cnnc3)cc2)C[C@H]1O`, for which the cytotoxicity at 10 µM was 3.86%.

As for `CC(C)NC(=O)[C@@H](NC(=O)N1CCN(c2ccc(Cl)cc2)CC1)C(C)C`, the cytotoxicity at 10 µM was 34.9%.

Turning to `Cc1cc2c(=O)n(CCSc3ncn[nH]3)cnc2s1`, the cytotoxicity at 10 µM came out at 8.87%.

`Cc1cc(=O)[nH]c(=O)n1-c1cccc(Cl)c1Cl`: the cytotoxicity at 10 µM is -3.57%.
